According to ChEMBL document CHEMBL1151932, “Antiviral effect of ribonuclease conjugated oligodeoxynucleotides targeting the IRES RNA of the hepatitis C virus” (Bioorg Med Chem Lett, 2009):
Activity calls are given as the source filed them. The rule behind the calls is not given here.

Experiments:
Hepatitis C virus [1] = experiment: Cytotoxicity against HCV infected in human Huh7.5.1 cells treated through microporation for 17 hrs prior to 4 hr infection period measured after 20 hrs postinfection by luciferase assay; assay type: organism-based; conditions: hepacivirus hominis, huh-7, 20 h
[2] = system: Internal ribosome entry site (IRES); experiment: Inhibition of HCV IRES RNA fragment-mediated translation in human Huh7.5.1 cells treated through microporation 17 hrs prior to infection for 4 hrs measured after 20 hrs by reticulocyte based translation assay; assay type: cell-based; conditions: Hepacivirus hominis; Huh-7
Hepatitis C virus [3] = experiment: Antiviral activity against HCV infected in human Huh7.5.1 cells at 100 nM treated through lipofection after 17 hrs of infection by luciferase assay; assay type: functional, organism-based; conditions: Hepacivirus hominis, Huh-7
How it was run: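 Huh7.5.1 cells were infected with reporter HCVcc (FL-J6/JFH-5/C19Rluc2AUbi construct) without trypsinization. After 17 h, cells were transfected with oligodeoxynucleotide using a lipid reagent (10–1000 nM tested). Replication signal was normalized to cell number by WST-1 and expressed as % of a scrambled-sequence non-specific ODN control. Triplicate.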

Hepatitis C virus [4] = experiment: Antiviral activity against HCV in cell-free system at 100 nM; assay type: functional; conditions: Hepacivirus hominis
Hepatitis C virus [5] = experiment: Antiviral activity against HCV infected in human Huh7.5.1 cells at 1000 nM treated through lipofection after 17 hrs of infection by luciferase assay; assay type: functional, Hepacivirus hominis, Huh-7
How it was run: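 Huh7.5.1 cells first infected with HCVcc; after 17 h, ODNs transfected by lipid reagent at 10–1000 nM. Triplicate runs; signal normalised to cell number by WST-1 and expressed as percent of non-specific scrambled ODN control.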

[6] = system: Internal ribosome entry site (IRES); experiment: Inhibition of HCV IRES RNA fragment-mediated translation in human Huh7.5.1 cells treated through microporation 17 hrs prior to infection for 4 hrs measured after 20 hrs by luciferase reporter gene assay; assay type: cell-based; conditions: Hepacivirus hominis; Huh-7
Hepatitis C virus [7] = experiment: Antiviral activity against HCV infected in human Huh7.5.1 cells assessed as reduction in viral replication treated through microporation 17 hrs prior to infection for 4 hrs measured after 20 hrs by luciferase assay relative to control; assay type: functional, Hepacivirus hominis, Huh-7; design: scale not given: the % may be the effect or the level left
How it was run: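 Huh7.5.1 cells electroporated (microporation) with ODNs at 10–1000 nM, then infected with HCVcc; replication read 20 h after infection. Triplicate runs; signal normalised to cell number by WST-1 and expressed as percent of scrambled-sequence non-specific ODN control.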

Hepatitis C virus [8] = experiment: Antiviral activity against HCV infected in human Huh7.5.1 cells assessed as reduction in viral replication at 100 nM treated through microporation 17 hrs prior to infection for 4 hrs measured after 20 hrs by luciferase assay; assay type: functional, organism-based; conditions: Hepacivirus hominis, Huh-7
How it was run: (§1)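 Huh7.5.1 cells were microporated with oligodeoxynucleotide (10–1000 nM) and infected with reporter HCVcc (FL-J6/JFH-5/C19Rluc2AUbi construct) about 17 h later. Viral replication was read 20 h after infection, normalized to cell number by WST-1, and expressed as % of a scrambled-sequence non-specific ODN control. Triplicate.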

Hepatitis C virus [9] = experiment: Antiviral activity against HCV infected in human Huh7.5.1 cells assessed as reduction in viral replication at 1000 nM treated through microporation 17 hrs prior to infection for 4 hrs measured after 20 hrs by luciferase assay; assay type: functional, organism-based; conditions: Hepacivirus hominis, Huh-7; how it was run: as §1
Hepatitis C virus [10] = experiment: Antiviral activity against HCV infected in human Huh7.5.1 cells assessed as reduction in viral replication treated through microporation 17 hrs prior to infection for 4 hrs measured after 20 hrs by luciferase assay; assay type: functional, organism-based; conditions: Hepacivirus hominis; Huh-7; how it was run: as §1
Hepatitis C virus [11] = experiment: Cytotoxicity against HCV infected in human Huh7.5.1 cells treated through microporation for < 17 hrs prior to 4 hrs infection period measured after 20 hrs postinfection by luciferase assay; assay type: organism-based; conditions: hepacivirus hominis, huh-7, 20 h

Structure (SMILES)	Activity (Hepatitis C virus [1])	Activity [2]	Activity (Hepatitis C virus [3])	Activity (Hepatitis C virus [4])	Activity (Hepatitis C virus [5]) [%]	Activity [6]	Activity (Hepatitis C virus [7]) [%]	Activity (Hepatitis C virus [8])	Activity (Hepatitis C virus [9])	Activity (Hepatitis C virus [10])	Activity (Hepatitis C virus [11])
Cc1cn([C@@H]2O[C@H](COP(=O)(O)O[C@H]3[C@@H](O)[C@H](n4ccc(N)nc4=O)O[C@@H]3COP(=O)(O)O[C@H]3C(O)[C@H](n4cnc5c(N)ncnc54)O[C@@H]3COP(=O)(O)O[C@H]3[C@@H](O)[C@H](n4ccc(N)nc4=O)O[C@@H]3COP(=O)(O)O[C@H]3[C@@H](O)[C@H](n4cnc5c(N)ncnc54)O[C@@H]3COP(=O)(O)O[C@H]3[C@@H](O)[C@H](n4cnc5c(N)ncnc54)O[C@@H]3COP(=O)(O)O[C@H]3[C@@H](O)[C@H](n4ccc(N)nc4=O)O[C@@H]3COP(=O)(O)O[C@H]3[C@@H](O)[C@H](n4ccc(N)nc4=O)O[C@@H]3COP(=O)(O)O[C@H]3C[C@H](n4ccc(N)nc4=O)O[C@@H]3COP(=O)(O)OCCCNC(=O)C(CCCc3c[nH]cn3)CCCc3c[nH]cn3)[C@@H](OP(=O)(O)OC[C@H]3O[C@@H](n4cnc5c(N)ncnc54)[C@H](O)[C@@H]3OP(=O)(O)OC[C@H]3O[C@@H](n4ccc(N)nc4=O)C(O)[C@@H]3OP(=O)(O)OC[C@H]3O[C@@H](n4cc(C)c(=O)[nH]c4=O)[C@H](O)[C@@H]3OP(=O)(O)OC[C@H]3O[C@@H](n4ccc(N)nc4=O)[C@H](O)[C@@H]3OP(=O)(O)OC[C@H]3O[C@@H](n4cnc5c(=O)[nH]c(N)nc54)[C@H](O)[C@@H]3OP(=O)(O)OC[C@H]3O[C@@H](n4cnc5c(=O)[nH]c(N)nc54)[C@H](O)[C@@H]3OP(=O)(O)OC[C@H]3O[C@@H](n4cnc(N)cc4=O)[C@H](O)[C@@H]3OP(=O)(O)O)[C@H]2O)c(=O)[nH]c1=O (stereo not given in full)	Non-toxic	Active	Active	inactive	50	Active	–	–	–	–	–
Cc1cn([C@@H]2O[C@H](COP(=O)(O)O[C@H]3[C@@H](O)[C@H](n4ccc(N)nc4=O)O[C@@H]3COP(=O)(O)O[C@H]3[C@@H](O)[C@H](n4cnc5c(N)ncnc54)O[C@@H]3COP(=O)(O)O[C@H]3[C@@H](O)[C@H](n4cc(C)c(=O)[nH]c4=O)O[C@@H]3COP(=O)(O)O[C@H]3[C@@H](O)[C@H](n4ccc(N)nc4=O)O[C@@H]3COP(=O)(O)O[C@@H]3[C@@H](COP(=O)(O)O[C@H]4[C@@H](O)[C@H](n5ccc(N)nc5=O)O[C@@H]4COP(=O)(O)O[C@H]4[C@@H](O)[C@H](n5cnc6c(N)ncnc65)O[C@@H]4COP(=O)(O)O[C@H]4[C@@H](O)[C@H](n5cnc6c(N)ncnc65)O[C@@H]4COP(=O)(O)O[C@H]4[C@@H](O)[C@H](n5ccc(N)nc5=O)O[C@@H]4COP(=O)(O)O[C@H]4[C@@H](O)[C@H](n5ccc(N)nc5=O)O[C@@H]4COP(=O)(O)O[C@H]4[C@@H](O)[C@H](n5ccc(N)nc5=O)O[C@@H]4COP(=O)(O)O[C@H]4C[C@H](n5cnc6c(N)ncnc65)O[C@@H]4COP(=O)(O)OCCCNC(=O)CCc4c[nH]cn4)OC(n4cnc5c(N)ncnc54)[C@@H]3O)[C@@H](OP(=O)(O)OC[C@H]3O[C@@H](n4ccc(N)nc4=O)[C@H](O)[C@@H]3OP(=O)(O)OC[C@H]3O[C@@H](n4cnc5c(=O)[nH]c(N)nc54)[C@H](O)[C@@H]3OP(=O)(O)OC[C@H]3O[C@@H](n4cnc5c(=O)[nH]c(N)nc54)[C@H](O)[C@@H]3OP(=O)(O)OC[C@H]3O[C@@H](n4ccc(N)nc4=O)[C@H](O)[C@@H]3OP(=O)(O)O)[C@H]2O)c(=O)[nH]c1=O (stereo not given in full)	Non-toxic	–	Active	–	50	–	50	Active	inactive	Dose-dependent effect	Toxic
Cc1cn([C@@H]2O[C@H](COP(=O)(O)O[C@H]3[C@@H](O)[C@H](n4ccc(N)nc4=O)O[C@@H]3COP(=O)(O)O[C@H]3[C@@H](O)[C@H](n4ccc(N)nc4=O)O[C@@H]3COP(=O)(O)O[C@H]3[C@@H](O)[C@H](n4ccc(N)nc4=O)O[C@@H]3COP(=O)(O)O[C@H]3[C@@H](O)[C@H](n4cnc5c(N)ncnc54)O[C@@H]3COP(=O)(O)O[C@H]3[C@@H](O)[C@H](n4cnc5c(N)ncnc54)O[C@@H]3COP(=O)(O)O[C@H]3[C@@H](O)[C@H](n4ccc(N)nc4=O)O[C@@H]3CO)[C@@H](OP(=O)(O)OC[C@H]3O[C@@H](n4cnc5c(N)ncnc54)[C@H](O)[C@@H]3OP(=O)(O)OC[C@H]3O[C@@H](n4cnc5c(=O)[nH]c(N)nc54)[C@H](O)[C@@H]3OP(=O)(O)OC[C@H]3O[C@@H](n4cc(C)c(=O)[nH]c4=O)[C@H](O)[C@@H]3OP(=O)(O)OC[C@H]3O[C@@H](n4cc(C)c(=O)[nH]c4=O)[C@H](O)[C@@H]3OP(=O)(O)OC[C@H]3O[C@@H](n4cc(C)c(=O)[nH]c4=O)[C@H](O)[C@@H]3OP(=O)(O)OC[C@H]3O[C@@H](n4cnc5c(=O)[nH]c(N)nc54)[C@H](O)[C@@H]3OP(=O)(O)OC[C@H]3O[C@@H](n4cc(C)c(=O)[nH]c4=O)[C@H](O)[C@@H]3OP(=O)(O)OC[C@H]3O[C@@H](n4ccc(N)nc4=O)[C@H](O)[C@@H]3O[PH](O)(O)OC[C@H]3O[C@@H](n4cnc5c(N)ncnc54)[C@H](O)[C@@H]3OP(=O)(O)OC[C@H]3O[C@@H](n4cnc5c(N)ncnc54)[C@H](O)[C@@H]3OP(=O)(O)O)[C@H]2O)c(=O)[nH]c1=O	Non-toxic	–	–	–	–	–	–	–	–	–	–
Cc1cn([C@@H]2O[C@H](COP(=O)(O)O[C@H]3[C@@H](O)[C@H](n4ccc(N)nc4=O)O[C@@H]3COP(=O)(O)O[C@H]3[C@@H](O)[C@H](n4cnc5c(N)ncnc54)O[C@@H]3COP(=O)(O)O[C@H]3[C@@H](O)[C@H](n4cc(C)c(=O)[nH]c4=O)O[C@@H]3COP(=O)(O)O[C@H]3[C@@H](O)[C@H](n4ccc(N)nc4=O)O[C@@H]3COP(=O)(O)O[C@@H]3[C@@H](COP(=O)(O)O[C@H]4[C@@H](O)[C@H](n5ccc(N)nc5=O)O[C@@H]4COP(=O)(O)O[C@H]4[C@@H](O)[C@H](n5cnc6c(N)ncnc65)O[C@@H]4COP(=O)(O)O[C@H]4[C@@H](O)[C@H](n5cnc6c(N)ncnc65)O[C@@H]4COP(=O)(O)O[C@H]4[C@@H](O)[C@H](n5ccc(N)nc5=O)O[C@@H]4COP(=O)(O)O[C@H]4[C@@H](O)[C@H](n5ccc(N)nc5=O)O[C@@H]4COP(=O)(O)O[C@H]4[C@@H](O)[C@H](n5ccc(N)nc5=O)O[C@@H]4COP(=O)(O)O[C@H]4C[C@H](n5cnc6c(N)ncnc65)O[C@@H]4COP(=O)(O)O)OC(n4cnc5c(N)ncnc54)[C@@H]3O)[C@@H](OP(=O)(O)OC[C@H]3O[C@@H](n4ccc(N)nc4=O)[C@H](O)[C@@H]3OP(=O)(O)OC[C@H]3O[C@@H](n4cnc5c(=O)[nH]c(N)nc54)[C@H](O)[C@@H]3OP(=O)(O)OC[C@H]3O[C@@H](n4cnc5c(=O)[nH]c(N)nc54)[C@H](O)[C@@H]3OP(=O)(O)OC[C@H]3O[C@@H](n4ccc(N)nc4=O)[C@H](O)[C@@H]3OP(=O)(O)O)[C@H]2O)c(=O)[nH]c1=O (stereo not given in full)	Non-toxic	–	Active	–	50	–	50	Active	–	Dose-dependent effect	Toxic
Cc1cn([C@@H]2O[C@H](COP(=O)(O)O[C@H]3[C@@H](O)[C@H](n4ccc(N)nc4=O)O[C@@H]3COP(=O)(O)O[C@H]3[C@@H](O)[C@H](n4cnc5c(N)ncnc54)O[C@@H]3COP(=O)(O)O[C@H]3[C@@H](O)[C@H](n4cc(C)c(=O)[nH]c4=O)O[C@@H]3COP(=O)(O)O[C@H]3[C@@H](O)[C@H](n4ccc(N)nc4=O)O[C@@H]3COP(=O)(O)O[C@H]3[C@@H](O)[C@H](n4cnc5c(N)ncnc54)O[C@@H]3COP(=O)(O)O[C@H]3[C@@H](O)[C@H](n4ccc(N)nc4=O)O[C@@H]3COP(=O)(O)O[C@H]3[C@@H](O)[C@H](n4cnc5c(N)ncnc54)O[C@@H]3COP(=O)(O)O[C@H]3[C@@H](O)[C@H](n4cnc5c(N)ncnc54)O[C@@H]3COP(=O)(O)O[C@H]3[C@@H](O)[C@H](n4ccc(N)nc4=O)O[C@@H]3COP(=O)(O)O[C@H]3[C@@H](O)[C@H](n4ccc(N)nc4=O)O[C@@H]3COP(=O)(O)O[C@H]3[C@@H](O)[C@H](n4ccc(N)nc4=O)O[C@@H]3COP(=O)(O)O[C@H]3[C@@H](O)[C@H](n4cnc5c(N)ncnc54)O[C@@H]3CO)[C@@H](OP(=O)(O)OC[C@H]3O[C@@H](n4ccc(N)nc4=O)[C@H](O)[C@@H]3OP(=O)(O)OC[C@H]3O[C@@H](n4cnc5c(=O)[nH]c(N)nc54)[C@H](O)[C@@H]3OP(=O)(O)OC[C@H]3O[C@@H](n4cnc5c(=O)[nH]c(N)nc54)[C@H](O)[C@@H]3OP(=O)(O)OC[C@H]3O[C@@H](n4cnc(N)cc4=O)C[C@@H]3OP(=O)(O)OCCCNC(=O)CCc3c[nH]cn3)[C@H]2O)c(=O)[nH]c1=O	Non-toxic	–	Active	–	50	–	50	Active	inactive	Dose-dependent effect	Toxic
